Assay results of several laboratories.
Each line is one published result; the experiments were not run side by side.
CDK14 with cyclin Y: Cyclin-dependent kinase 14, with cyclin Y (CDK14, Homo sapiens, UniProt O94921)
CDK14: Cyclin-dependent kinase 14 (CDK14, Homo sapiens, UniProt O94921)

SMILES	target	test	conditions	endpoint	value
COc1cc(Cl)c(C(=O)N[C@@H](CN[C@H]2CC[C@@H](N)CC2)Cc2ccc(C#N)cc2)cc1-c1ccc(CN[C@H](C)c2ccc(C)cc2)o1	CDK14 with cyclin Y	enzyme activity, inhibitor	1 µM	remaining activity	99%
O=C(Nc1cnn(-c2csc(C(=O)NC3COC3)c2)c1)Nc1ccccc1Cl	CDK14	enzyme activity, inhibitor	5 µM	remaining activity	107%
CN1CC(Oc2cnc(C#N)cc2-c2ccn3nc(NC(=O)C4CC4)cc3c2)C1	CDK14 with cyclin Y	enzyme activity, inhibitor	1 µM	inhibition	-11%
Cc1ccc(C(=O)NCc2ccsc2)cc1C#Cc1cn(C(C)C)c2ncnc(N)c12	CDK14 with cyclin Y	enzyme activity, inhibitor	1 µM	activity vs control	92%
Cn1nc(C(F)(F)F)cc1-c1cnc(N2CCc3cc(S(=O)(=O)Nc4c(F)cc(Cl)cc4F)cc(N4CCCC4=O)c32)nc1	CDK14	cell-free assay, competition with immobilised ligand	1 µM	remaining binding	100%
Nc1ncnc2occ(-c3ccc(NC(=O)Nc4cc(C(F)(F)F)ccc4F)cc3)c12	CDK14	cell-free assay, inhibitor	20 µM	remaining signal	0.1%
CCC(=N\O)/C(C)=C/c1ccc(F)cc1	CDK14	cell-free assay, competition with immobilised ligand	1 µM	remaining binding	91%
Fc1cccc(-n2cnc3c(NCc4nc5c(F)c(F)ccc5[nH]4)nc(N4CCOCC4)nc32)c1	CDK14	binding, competition with immobilised ligand	10 µM	binding vs control	55%
CC1CCCN1c1nccc(-c2cnn3ncccc23)n1 (stereo not drawn)	CDK14	binding	1 µM	remaining binding	100%
Cc1sc(C(=O)NC2COC2)cc1-n1cc(NC(=O)Nc2c(F)cccc2Cl)cn1	CDK14	enzyme activity, inhibitor	10 µM	remaining activity	100%
O=[N+]([O-])c1cccc2[nH]c(CNc3nc(N4CCOCC4)nc4c3ncn4-c3ccsc3)nc12	CDK14	binding, competition with immobilised ligand	10 µM	binding vs control	40%
Cc1ccc(C(=O)Nc2ccc(CN3CCN(C)CC3)c(C(F)(F)F)c2)cc1C#Cc1cnc2cccnn12	CDK14	enzyme activity, inhibitor	23.5 nM	remaining activity	68%
